For data set [1], the target named is T1, Histamine H1 receptor (Homo sapiens, UniProt P35367). The experiment in a line: Antagonist activity at human H1 receptor expressed in CHO cells assessed as inhibition of calcium mobilization by FLIPR assay. In kind it is functional, cell-based. In a few lines:
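Intact CHO cells expressing recombinant human H1 receptor were loaded with Fluo-4AM. Inhibition of agonist-induced calcium mobilisation was read in a plate-based FLIPR instrument and expressed as pKi, with the number of determinations given.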

A further data set concerns the target Histamine H3 receptor (Homo sapiens, UniProt Q9Y5N1). The experiment in a line: Antagonist activity at human H3 receptor expressed in CHO cells assessed as inhibition of histamine-induced GTPgamma[S] binding by scintillation proximity assay. In kind it is functional, cell-based. Background: Binding of GTPγS marks nucleotide exchange on a G protein.
Data set [2] addresses T2, Alpha-1A adrenergic receptor (Homo sapiens, UniProt P35348).
T2 sequence (P35348 whole entry): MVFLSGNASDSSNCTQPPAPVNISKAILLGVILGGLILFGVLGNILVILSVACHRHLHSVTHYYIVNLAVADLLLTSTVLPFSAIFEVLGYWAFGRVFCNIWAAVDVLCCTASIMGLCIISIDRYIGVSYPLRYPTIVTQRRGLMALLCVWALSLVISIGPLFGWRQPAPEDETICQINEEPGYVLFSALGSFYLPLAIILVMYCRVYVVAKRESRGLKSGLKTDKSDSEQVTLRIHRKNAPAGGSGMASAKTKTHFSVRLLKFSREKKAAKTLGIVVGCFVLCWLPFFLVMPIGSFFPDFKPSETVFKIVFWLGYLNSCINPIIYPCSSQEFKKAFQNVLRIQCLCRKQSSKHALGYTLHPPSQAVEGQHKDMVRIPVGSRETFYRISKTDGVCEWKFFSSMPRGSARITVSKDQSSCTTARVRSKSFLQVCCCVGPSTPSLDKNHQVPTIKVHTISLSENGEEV
The experiment in a line: Antagonist activity at human adrenergic alpha1A receptor expressed in rat fibroblasts by plate-based calcium imaging. The class given is functional.

Data set [3] in a line: Lipophilicity, log D of compound at pH 7.4. To be noted: buffer. The class given is physicochemical.
Data set [4] addresses T3, Alpha-1B adrenergic receptor (Homo sapiens, UniProt P35368).
T3 sequence (P35368 whole entry): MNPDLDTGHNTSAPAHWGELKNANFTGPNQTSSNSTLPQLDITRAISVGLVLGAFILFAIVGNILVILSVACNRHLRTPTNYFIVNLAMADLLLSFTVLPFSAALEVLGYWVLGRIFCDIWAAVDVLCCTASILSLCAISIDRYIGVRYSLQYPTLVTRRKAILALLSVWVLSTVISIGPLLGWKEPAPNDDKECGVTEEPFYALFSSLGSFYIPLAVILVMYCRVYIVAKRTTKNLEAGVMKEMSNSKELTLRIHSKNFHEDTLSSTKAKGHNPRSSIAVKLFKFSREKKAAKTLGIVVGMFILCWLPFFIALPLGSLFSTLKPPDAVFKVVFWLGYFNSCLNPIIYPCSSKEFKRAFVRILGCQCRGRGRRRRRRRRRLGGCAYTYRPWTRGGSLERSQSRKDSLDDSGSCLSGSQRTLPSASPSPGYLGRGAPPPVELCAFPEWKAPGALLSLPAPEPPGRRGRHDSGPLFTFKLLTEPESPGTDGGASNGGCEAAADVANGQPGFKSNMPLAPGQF
The experiment in a line: Antagonist activity at human adrenergic alpha1B receptor expressed in rat fibroblasts by plate-based calcium imaging. The class given is functional. In a few lines: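 Plate-based calcium imaging in intact Rat1 fibroblast cells expressing the α1B adrenoceptor. Antagonist affinity is expressed as pKi, with the number of determinations given.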

In data set [5] the target is T1, Histamine H1 receptor. The experiment in a line: Antagonist activity against human CHO cells H1 receptor at 100 nM after 30 mins by FLIPR assay. In kind it is functional, cell-based. To be noted: read-out: pA2 (converted). Summed up:
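Modified lower-throughput FLIPR assay in CHO cells expressing recombinant human H1. Histamine concentration–response curves were run without antagonist and with a single 100 nM antagonist concentration after 30 min incubation. EC50 values came from a four-parameter logistic fit. pA2 = log(DR−1) − log[B], where DR is the ratio of the EC50 with antagonist to the control EC50. Values are mean ± SEM, with SD given when n<3.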

Data set [6] concerns CHO. The experiment in a line: Selectivity ratio of pKi for human H3 receptor expressed in CHO cells to pKi for human adrenergic alpha1B receptor expressed in rat fibroblast. The class given is cell-based. In a few lines:
(§1)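 Ratio of two pKi values. The H3 pKi comes from membranes of CHO cells transfected with cloned human H3, read as reduction of histamine-stimulated GTPγS binding by scintillation proximity detection. The α1A or α1B pKi comes from intact Rat1 fibroblast cells expressing that receptor, read by plate-based calcium imaging.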

In data set [7] the target is Voltage-gated inwardly rectifying potassium channel KCNH2 (Homo sapiens, UniProt Q12809). The experiment in a line: Displacement of [3H]dofetilide from human ERG.
The subject of data set [8] is CHO. The experiment in a line: Selectivity ratio of pKi for human H3 receptor expressed in CHO cells to pKi for human H1 receptor expressed in CHO cells. The class given is cell-based. Summed up:
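Ratio of two pKi values. The H3 pKi comes from membranes of CHO cells transfected with cloned human H3 receptor, read as reduction of histamine-stimulated GTPγS binding by scintillation proximity detection. The H1 pKi comes from intact CHO cells expressing recombinant human H1, read as inhibition of agonist-induced calcium mobilisation (Fluo-4AM dye, FLIPR plate-based imaging).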

Data set [9] concerns CHO. The experiment in a line: Selectivity ratio of pKi for human H3 receptor expressed in CHO cells to pKi for human adrenergic alpha1A receptor expressed in rat fibroblast. In kind it is cell-based. Summed up: as §1

The results in this text go back to ChEMBL document CHEMBL2146436, “Synthesis and pharmacological investigation of azaphthalazinone human histamine H(1) receptor antagonists” (Bioorg Med Chem, 2012).

Chain of Histamine H3 receptor (Q9Y5N1 whole entry): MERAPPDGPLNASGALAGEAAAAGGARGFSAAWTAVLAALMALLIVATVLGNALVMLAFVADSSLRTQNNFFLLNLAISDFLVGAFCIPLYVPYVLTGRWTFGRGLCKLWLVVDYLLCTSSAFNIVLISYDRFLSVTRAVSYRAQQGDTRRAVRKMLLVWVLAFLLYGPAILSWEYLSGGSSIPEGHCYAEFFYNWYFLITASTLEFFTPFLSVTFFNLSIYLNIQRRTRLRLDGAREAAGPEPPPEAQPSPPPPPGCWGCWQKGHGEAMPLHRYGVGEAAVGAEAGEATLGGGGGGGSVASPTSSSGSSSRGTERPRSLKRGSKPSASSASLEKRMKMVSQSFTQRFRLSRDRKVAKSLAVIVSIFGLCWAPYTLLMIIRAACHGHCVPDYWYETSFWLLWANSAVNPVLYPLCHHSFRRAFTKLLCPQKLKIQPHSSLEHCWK
T1 sequence (P35367 whole entry): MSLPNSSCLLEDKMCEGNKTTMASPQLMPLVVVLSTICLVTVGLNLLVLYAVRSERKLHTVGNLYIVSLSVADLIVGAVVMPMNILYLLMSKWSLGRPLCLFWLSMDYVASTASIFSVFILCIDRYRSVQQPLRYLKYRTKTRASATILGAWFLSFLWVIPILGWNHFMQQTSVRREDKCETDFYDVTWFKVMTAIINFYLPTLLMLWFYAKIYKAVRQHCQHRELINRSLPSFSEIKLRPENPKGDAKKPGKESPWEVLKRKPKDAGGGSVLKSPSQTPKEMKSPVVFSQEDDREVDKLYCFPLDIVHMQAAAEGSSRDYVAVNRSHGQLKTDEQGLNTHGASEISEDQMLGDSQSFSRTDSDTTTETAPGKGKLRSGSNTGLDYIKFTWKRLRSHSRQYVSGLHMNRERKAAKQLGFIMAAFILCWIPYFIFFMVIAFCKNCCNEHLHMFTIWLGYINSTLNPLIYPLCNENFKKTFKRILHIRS
Chain of Voltage-gated inwardly rectifying potassium channel KCNH2 (Q12809 whole entry): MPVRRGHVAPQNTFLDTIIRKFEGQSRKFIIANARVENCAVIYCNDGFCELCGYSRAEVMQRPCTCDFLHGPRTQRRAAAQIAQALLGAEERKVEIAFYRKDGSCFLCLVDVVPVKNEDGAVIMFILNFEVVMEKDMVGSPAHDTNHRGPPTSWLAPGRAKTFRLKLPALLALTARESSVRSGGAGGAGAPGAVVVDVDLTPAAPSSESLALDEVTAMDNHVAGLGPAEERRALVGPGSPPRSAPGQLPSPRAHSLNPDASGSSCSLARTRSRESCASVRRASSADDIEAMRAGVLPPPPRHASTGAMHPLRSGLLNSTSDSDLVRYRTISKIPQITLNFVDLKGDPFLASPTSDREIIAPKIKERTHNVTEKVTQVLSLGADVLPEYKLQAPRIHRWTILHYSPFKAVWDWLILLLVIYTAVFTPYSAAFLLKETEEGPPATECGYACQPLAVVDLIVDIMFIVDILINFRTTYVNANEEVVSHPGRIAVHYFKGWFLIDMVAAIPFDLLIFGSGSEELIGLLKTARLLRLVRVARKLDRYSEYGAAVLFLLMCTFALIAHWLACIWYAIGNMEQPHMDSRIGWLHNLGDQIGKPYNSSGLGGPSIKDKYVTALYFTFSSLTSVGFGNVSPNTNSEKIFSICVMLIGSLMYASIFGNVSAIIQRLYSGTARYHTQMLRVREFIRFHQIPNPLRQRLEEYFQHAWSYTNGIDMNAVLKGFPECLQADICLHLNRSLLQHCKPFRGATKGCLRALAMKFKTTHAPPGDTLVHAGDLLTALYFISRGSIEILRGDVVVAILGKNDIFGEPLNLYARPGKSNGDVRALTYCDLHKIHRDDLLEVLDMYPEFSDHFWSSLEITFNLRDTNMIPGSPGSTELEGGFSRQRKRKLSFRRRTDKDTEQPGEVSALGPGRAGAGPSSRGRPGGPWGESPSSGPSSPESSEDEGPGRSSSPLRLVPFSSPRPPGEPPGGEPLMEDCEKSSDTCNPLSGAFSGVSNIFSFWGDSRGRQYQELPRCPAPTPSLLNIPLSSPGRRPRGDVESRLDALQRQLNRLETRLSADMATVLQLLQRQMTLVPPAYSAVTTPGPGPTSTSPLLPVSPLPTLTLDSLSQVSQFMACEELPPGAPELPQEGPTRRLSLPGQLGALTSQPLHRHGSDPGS

For the compound `COCCN1CCC[C@@H]1Cn1nc(Cc2ccc(Cl)cc2)c2cccnc2c1=O`, the Ki at Histamine H1 receptor [1] was 1 nM; on Histamine H3 receptor, 631 nM; in [2], 316 nM; in [4] it was 316 nM. The logD in data set [3] was found to be 2.1. Further, the Kb on Histamine H1 receptor [5] is 0.794 nM.
Consider `CCCCN1CCC[C@@H]1Cn1nc(Cc2ccc(Cl)cc2)c2cnccc2c1=O`, for which the Ratio pKi in the data set with CHO [6] was 10; in the data set with CHO [8], 2.7; in the data set on CHO [9], 10. The Ki at Histamine H1 receptor [1] is 0.398 nM; on Histamine H3 receptor, 631 nM; in data set [2], 6.31 nM; in [4], 7.94 nM. In data set [7], this compound gave an IC50 of 50.1 nM. The compound further gave a logD in [3] of 3.2. For the same compound, the Kb at Histamine H1 receptor [5] is 0.1 nM.
Consider `CN1CCC[C@@H]1Cn1nc(Cc2ccc(Cl)cc2)c2cccnc2c1=O`, for which the Ki at Histamine H1 receptor [1] was 0.355 nM; in data set [2], 631 nM; in [4] it was 158 nM. In data set [3], the logD came out at 1.7. On Histamine H1 receptor [5], the Kb was 0.501 nM.
On to `CCCCN1CCC[C@@H]1Cn1nc(Cc2ccc(Cl)cc2)c2ncccc2c1=O`, for which the Ki at Histamine H1 receptor [1] is 0.631 nM; on Histamine H3 receptor it was 631 nM; in [2] it was 50.1 nM; in [4], 20 nM. In data set [3], this compound returned a logD of 3.4.
For `CN1CCCC(n2nc(Cc3ccc(Cl)cc3)c3ccccc3c2=O)CC1` (centres undefined) [AZELASTINE], the Ki at Histamine H3 receptor was 148 nM. In addition, the logD in data set [3] is 2.3.
For the compound `COCCN1CCC[C@@H]1Cn1nc(Cc2ccc(Cl)cc2)c2ccccc2c1=O`, the Ki at Histamine H1 receptor [1] is 0.513 nM; at Histamine H3 receptor, 398 nM; in data set [2], 20 nM; in data set [4] it was 12.6 nM. In data set [3], this compound showed a logD of 3.3.
In the case of `CN1CCC[C@@H]1Cn1nc(Cc2ccc(Cl)cc2)c2ccccc2c1=O`, the Ki on Histamine H1 receptor [1] is 0.162 nM; on Histamine H3 receptor it was 437 nM; in [2], 31.6 nM; in data set [4] it was 10 nM. In [3], the logD worked out at 3. The Kb on Histamine H1 receptor [5] was 0.1 nM.
As for `COCCN1CCC[C@@H]1Cn1nc(Cc2ccc(Cl)cc2)c2ncccc2c1=O`, the Ki is 0.537 nM at Histamine H1 receptor [1], 158 nM in data set [2] and 39.8 nM in data set [4]. In [3], the logD came to 2.9.
Take `CN1CCC[C@@H]1Cn1nc(Cc2ccc(Cl)cc2)c2ncccc2c1=O`: the Ki at Histamine H1 receptor [1] is 0.316 nM; on Histamine H3 receptor, 316 nM; in [2] it was 200 nM; in [4], 50.1 nM. The compound further showed a logD in data set [3] of 2.7. Also, the Kb on Histamine H1 receptor [5] was 0.316 nM.
As to `O=c1c2ccccc2c(Cc2ccc(Cl)cc2)nn1C[C@H]1CCCN1CCCCc1ccc(OCCCN2CCCCCC2)cc1` [GSK-1004723], the logD in data set [3] worked out at 3.2.
For `CN1CCC[C@@H]1Cn1nc(Cc2ccc(Cl)cc2)c2ccncc2c1=O`, the figures for the Ki (on Histamine H1 receptor [1]; on Histamine H3 receptor; in data set [2]) were 0.692 nM, 398 nM and 20 nM, respectively. The same compound came in with a logD in data set [3] of 2.2. For the same compound, on Histamine H1 receptor [5], the Kb is 2.51 nM.
Turning to `O=c1c2ccncc2c(Cc2ccc(Cl)cc2)nn1C[C@H]1CCCN1CCCCc1ccc(OCCCN2CCCCCC2)cc1`, the figures for the Ratio pKi in the data set with CHO [6], in the data set on CHO [8] and in the data set with CHO [9] were 10, 2.7 and 10, respectively. Also, the inhibition constant (Ki) on Histamine H1 receptor [1] is 17.4 nM; on Histamine H3 receptor, 0.562 nM; in data set [2], 31.6 nM; in [4] it was 39.8 nM. In data set [7], this compound had an IC50 of 158 nM. Further, the Kb on Histamine H1 receptor [5] was 1 nM.
In the case of `CCCCN1CCC[C@@H]1Cn1nc(Cc2ccc(Cl)cc2)c2cccnc2c1=O`, the Ki at Histamine H1 receptor [1] is 0.631 nM; at Histamine H3 receptor, 631 nM; in data set [2], 100 nM; in data set [4] it was 100 nM. In addition, the logD in data set [3] was 2.8. Moreover, at Histamine H1 receptor [5], the Kb was 0.316 nM.
With `CN1CCC[C@@H]1Cn1nc(Cc2ccc(Cl)cc2)c2nccnc2c1=O`, the Ki at Histamine H1 receptor [1] is 1.29 nM; on Histamine H3 receptor it was 631 nM; in data set [2] it was 398 nM; in [4] it was 251 nM. This compound had a logD in [3] of 1.7. For the same compound, on Histamine H1 receptor [5], the Kb is 3.98 nM.
Turning to `CN1CCC[C@@H]1Cn1nc(Cc2ccc(Cl)cc2)c2cnccc2c1=O`, the Ki is 0.347 nM on Histamine H1 receptor [1], 398 nM at Histamine H3 receptor and 12.6 nM in data set [2]. The compound also came in with a logD in data set [3] of 1.9. In addition, the Kb on Histamine H1 receptor [5] was 0.316 nM.
Take `CCCCN1CCC[C@@H]1Cn1nc(Cc2ccc(Cl)cc2)c2ccccc2c1=O`: the Ki on Histamine H1 receptor [1] was 0.912 nM; on Histamine H3 receptor, 437 nM. In data set [3], this compound yielded a logD of 3.1. In addition, on Histamine H1 receptor [5], the Kb is 0.0398 nM.
With `COCCN1CCC[C@@H]1Cn1nc(Cc2ccc(Cl)cc2)c2cnccc2c1=O`, the Ki was 0.251 nM at Histamine H1 receptor [1] and 10 nM in data set [4]. In addition, the logD in data set [3] came out at 2.7. The Kb on Histamine H1 receptor [5] is 0.251 nM.

One may read the Ki as a dissociation constant, usually derived from enzyme kinetics or from competition with a known ligand. Broadly, the logD is lipophilicity at a set pH, counting ionised and neutral species. A word on the IC50: it is the concentration that gives 50% inhibition.
